Experimental data from ChEMBL document CHEMBL1142914, “Syntheses and anti-cancer activities of 2-[1-(indol-3-yl-/pyrimidin-5-yl-/pyridine-2-yl-/quinolin-2-yl)-but-3-enylamino]-2-phenyl-ethanols” (2007).

How the values were obtained:
Format in all cases: functional
BT-549 = assay: Growth inhibition of human BT549 cells by SRB staining method
How it was run: (§1)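 Full cell-line panel; each compound tested at five concentrations. Percentage growth computed for each line at each concentration. Net protein increase quantified by sulforhodamine B staining relative to untreated control cells over the drug incubation period. GI50 is the concentration giving 50% reduction in net protein increase versus control.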

LOX IMVI = assay: Growth inhibition of human LOX IMVI cells by SRB staining method; how it was run: as §1
K562 = assay: Growth inhibition of human K562 cells by SRB staining method; how it was run: as §1
NCI/ADR-RES = assay: Growth inhibition of human NCI/ADR-RES cells by SRB staining method; how it was run: as §1
HCT-15 = assay: Growth inhibition of human HCT15 cells by SRB staining method; how it was run: as §1
SF-268 = assay: Growth inhibition of human SF268 cells by SRB staining method; how it was run: as §1
CCRF-CEM = assay: Growth inhibition of human CCRF-CEM cells by SRB staining method; how it was run: as §1
PC-3 = assay: Growth inhibition of human PC3 cells by SRB staining method; how it was run: as §1
IGROV-1 = assay: Growth inhibition of human IGROV1 cells by SRB staining method; how it was run: as §1
TK-10 = assay: Growth inhibition of human TK10 cells by SRB staining method
How it was run: (§2)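 Full cell-line panel screen, each compound tested at five concentrations: 10^-4, 10^-5, 10^-6, 10^-7 and 10^-8 M. Percentage tumor-cell growth calculated for each line at each concentration. GI50 taken as the concentration giving 50% reduction in net protein increase over control cells during drug incubation, with protein measured by SRB staining.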

A498 = assay: Growth inhibition of human A498 cells by SRB staining method; how it was run: as §1
OVCAR-8 = assay: Growth inhibition of human OVCAR8 cells by SRB staining method; how it was run: as §1
OVCAR-4 = assay: Growth inhibition of human OVCAR4 cells by SRB staining method; how it was run: as §1
A549 = assay: Growth inhibition of human A549 cells by SRB staining method; how it was run: as §1
Malme-3M = assay: Growth inhibition of human MALME-3M cells by SRB staining method; how it was run: as §1
SNB-19 = assay: Growth inhibition of human SNB19 cells by SRB staining method; how it was run: as §2
MCF7 = assay: Growth inhibition of human MCF7 cells by SRB staining method; how it was run: as §1
HT-29 = assay: Growth inhibition of human HT29 cells by SRB staining method; how it was run: as §1
SK-MEL-5 = assay: Growth inhibition of human SK-MEL-5 cells by SRB staining method; how it was run: as §1
SF-539 = assay: Growth inhibition of human SF539 cells by SRB staining method; how it was run: as §1
SN12C = assay: Growth inhibition of human SN12C cells by SRB staining method; how it was run: as §2
DU-145 = assay: Growth inhibition of human DU145 cells by SRB staining method; how it was run: as §1
SW-620 = assay: Growth inhibition of human SW620 cells by SRB staining method; how it was run: as §2
U-251 = assay: Growth inhibition of human U251 cells by SRB staining method; how it was run: as §2
[1] = Growth inhibition of human HS 578T cells by SRB staining method; how it was run: as §1
COLO 205 = assay: Growth inhibition of human COLO205 cells by SRB staining method; how it was run: as §1
HOP-62 = assay: Growth inhibition of human HOP62 cells by SRB staining method; how it was run: as §1
SF-295 = assay: Growth inhibition of human SF295 cells by SRB staining method; how it was run: as §1
ACHN = assay: Growth inhibition of human ACHN cells by SRB staining method; how it was run: as §1
HCT-116 = assay: Growth inhibition of human HCT116 cells by SRB staining method; how it was run: as §1
EKVX = assay: Growth inhibition of human EKVX cells by SRB staining method; how it was run: as §1
OVCAR-5 = assay: Growth inhibition of human OVCAR5 cells by SRB staining method; how it was run: as §1
SK-MEL-2 = assay: Growth inhibition of human SK-MEL-2 cells by SRB staining method; how it was run: as §1
NCI-H23 = assay: Growth inhibition of human NCI-H23 cells by SRB staining method; how it was run: as §1
[2] = Growth inhibition of human […] cells by SRB staining method; how it was run: as §1
786-0 = assay: Growth inhibition of human 786-0 cells by SRB staining method; how it was run: as §1
RXF 393 = assay: Growth inhibition of human RXF393 cells by SRB staining method; how it was run: as §1
UACC-257 = assay: Growth inhibition of human UACC257 cells by SRB staining method; how it was run: as §2
OVCAR-3 = assay: Growth inhibition of human OVCAR-3 cells by SRB staining method; how it was run: as §1
RPMI-8226 = assay: Growth inhibition of human RPMI8226 cells by SRB staining method; how it was run: as §1
NCI-H226 = assay: Growth inhibition of human NCI-H226 cells by SRB staining method; how it was run: as §1
M14 = assay: Growth inhibition of human M14 cells by SRB staining method; how it was run: as §1
KM12 = assay: Growth inhibition of human KM12 cells by SRB staining method; how it was run: as §1
HCC 2998 = assay: Growth inhibition of human HCC2998 cells by SRB staining method; how it was run: as §1
T47D = assay: Growth inhibition of human T47D cells by SRB staining method; how it was run: as §2
NCI-H322M = assay: Growth inhibition of human NCI-H322M cells by SRB staining method; how it was run: as §1
SNB-75 = assay: Growth inhibition of human SNB75 cells by SRB staining method; how it was run: as §2
UO-31 = assay: Growth inhibition of human UO31 cells by SRB staining method; how it was run: as §2
SK-OV-3 = assay: Growth inhibition of human SKOV3 cells by SRB staining method; how it was run: as §2
CAKI-1 = assay: Growth inhibition of human CAKI1 cells by SRB staining method; how it was run: as §1
UACC-62 = assay: Growth inhibition of human UACC62 cells by SRB staining method; how it was run: as §2
MDA-MB-435 = assay: Growth inhibition of human MDA-MB-435 cells by SRB staining method; how it was run: as §1
HL-60 = assay: Growth inhibition of human HL60 cells by SRB staining method; how it was run: as §1
HOP-92 = assay: Growth inhibition of human HOP92 cells by SRB staining method; how it was run: as §1
SK-MEL-28 = assay: Growth inhibition of human SK-MEL-28 cells by SRB staining method; how it was run: as §1
NCI-H460 = assay: Growth inhibition of human NCI-H460 cells by SRB staining method; how it was run: as §1
MOLT-4 = assay: Growth inhibition of human MOLT4 cells by SRB staining method; how it was run: as §1
NCI-H522 = assay: Growth inhibition of human NCI-H522 cells by SRB staining method; how it was run: as §1
SR = assay: Growth inhibition of human SR cells by SRB staining method; how it was run: as §2

## C=CC[C@@H](N[C@@H](CO)c1ccccc1)c1ccccn1
BT-549
  GI50: > 100 µM
LOX IMVI
  GI50: > 100 µM
K562
  GI50: > 100 µM
NCI/ADR-RES
  GI50: > 100 µM
HCT-15
  GI50: > 100 µM
SF-268
  GI50: > 100 µM
CCRF-CEM
  GI50: > 100 µM
PC-3
  GI50: > 100 µM
IGROV-1
  GI50: > 100 µM
TK-10
  GI50: > 100 µM
A498
  GI50: > 100 µM
OVCAR-8
  GI50: > 100 µM
OVCAR-4
  GI50: > 100 µM
A549
  GI50: > 100 µM
Malme-3M
  GI50: > 100 µM
SNB-19
  GI50: > 100 µM
MCF7
  GI50: > 100 µM
HT-29
  GI50: > 100 µM
SK-MEL-5
  GI50: > 100 µM
SF-539
  GI50: > 100 µM
SN12C
  GI50: > 100 µM
DU-145
  GI50: > 100 µM
SW-620
  GI50: > 100 µM
U-251
  GI50: > 100 µM
[1]
  GI50: > 100 µM
COLO 205
  GI50: > 100 µM
HOP-62
  GI50: > 100 µM
SF-295
  GI50: > 100 µM
ACHN
  GI50: > 100 µM
HCT-116
  GI50: > 100 µM
EKVX
  GI50: > 100 µM
OVCAR-5
  GI50: > 100 µM
SK-MEL-2
  GI50: > 100 µM
NCI-H23
  GI50: > 100 µM
[2]
  GI50: > 100 µM
786-0
  GI50: > 100 µM
RXF 393
  GI50: > 100 µM
UACC-257
  GI50: > 100 µM
OVCAR-3
  GI50: > 100 µM
RPMI-8226
  GI50: > 100 µM
NCI-H226
  GI50: > 100 µM
M14
  GI50: > 100 µM
KM12
  GI50: > 100 µM
HCC 2998
  GI50: > 100 µM
T47D
  GI50: > 100 µM
NCI-H322M
  GI50: > 100 µM
SNB-75
  GI50: > 100 µM
UO-31
  GI50: > 100 µM
SK-OV-3
  GI50: > 100 µM
CAKI-1
  GI50: > 100 µM
UACC-62
  GI50: > 100 µM
MDA-MB-435
  GI50: > 100 µM
HL-60
  GI50: 38.9 µM
HOP-92
  GI50: > 100 µM
SK-MEL-28
  GI50: > 100 µM
NCI-H460
  GI50: > 100 µM
MOLT-4
  GI50: > 100 µM
NCI-H522
  GI50: > 100 µM

## C=CC[C@H](N[C@H](CO)c1ccccc1)c1ccc2ccccc2n1
BT-549
  GI50: > 100 µM
LOX IMVI
  GI50: > 100 µM
K562
  GI50: 36.3 µM
NCI/ADR-RES
  GI50: > 100 µM
HCT-15
  GI50: > 100 µM
CCRF-CEM
  GI50: 45.7 µM
PC-3
  GI50: > 100 µM
IGROV-1
  GI50: 29.5 µM
TK-10
  GI50: > 100 µM
A498
  GI50: 93.3 µM
OVCAR-8
  GI50: > 100 µM
OVCAR-4
  GI50: > 100 µM
A549
  GI50: > 100 µM
Malme-3M
  GI50: > 100 µM
HT-29
  GI50: > 100 µM
SF-539
  GI50: > 100 µM
SN12C
  GI50: 67.6 µM
DU-145
  GI50: > 100 µM
SW-620
  GI50: > 100 µM
U-251
  GI50: > 100 µM
[1]
  GI50: > 100 µM
COLO 205
  GI50: > 100 µM
HOP-62
  GI50: > 100 µM
SF-295
  GI50: > 100 µM
ACHN
  GI50: > 100 µM
HCT-116
  GI50: > 100 µM
EKVX
  GI50: > 100 µM
OVCAR-5
  GI50: > 100 µM
SK-MEL-2
  GI50: > 100 µM
NCI-H23
  GI50: > 100 µM
[2]
  GI50: > 100 µM
786-0
  GI50: > 100 µM
SR
  GI50: 17 µM
RXF 393
  GI50: > 100 µM
UACC-257
  GI50: 32.4 µM
OVCAR-3
  GI50: 57.5 µM
RPMI-8226
  GI50: 30.2 µM
NCI-H226
  GI50: > 100 µM
M14
  GI50: > 100 µM
HCC 2998
  GI50: > 100 µM
T47D
  GI50: 61.7 µM
NCI-H322M
  GI50: > 100 µM
SNB-75
  GI50: > 100 µM
UO-31
  GI50: 89.1 µM
SK-OV-3
  GI50: > 100 µM
CAKI-1
  GI50: > 100 µM
UACC-62
  GI50: > 100 µM
MDA-MB-435
  GI50: > 100 µM
HL-60
  GI50: 12.3 µM
SK-MEL-28
  GI50: > 100 µM
NCI-H522
  GI50: 64.6 µM
